Source: ChEMBL document CHEMBL4130552, “Design, synthesis and biological evaluation of novel benzimidazole amidines as potent multi-target inhibitors for the treatment of non-small cell lung cancer” (Eur J Med Chem, 2018)

Tested on: A549
Test: Antiproliferative activity against human A549 cells after 72 hrs by MTT assay
Assay type: functional, cell-based
Settings: A549, 72 h
Summary of the method: (§1)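 Cells seeded at 5000/well on day 0 in medium with 10% FBS, 2 mM L-glutamine, penicillin/streptomycin, 37 °C, 5% CO2. Compounds added at five 10-fold dilutions with DMSO ≤0.1%, then 72 h exposure. MTT absorbance converted to percentage growth versus untreated wells. IC50 by linear regression between bracketing concentrations. Quadruplicate points, three independent experiments.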

Question: For `Clc1ccc(-n2cc(COc3ccc(-c4nc5ccc(Cl)cc5[nH]4)cc3)nn2)cc1`, which IC50 is on record?
Answer: 2.91 µM

Question: With `c1ccc(-n2cc(COc3ccc(-c4nc5cc(C6=NCCN6)ccc5[nH]4)cc3)nn2)cc1` as the compound, how does the IC50 read?
Answer: 49.7 µM

Question: With `Cl.Clc1ccc(Cn2cc(COc3ccc(-c4nc5cc(C6=NCCN6)ccc5[nH]4)cc3)nn2)cc1` as the compound, how does the IC50 read?
Answer: 9.34 µM

Question: With `N=C(N)c1ccc2[nH]c(-c3ccc(OCc4cn(-c5ccc(F)cc5)nn4)cc3)nc2c1` as the compound, how does the IC50 read?
Answer: 81 µM

Question: For `CC(C)NC(=N)c1ccc2[nH]c(-c3ccc(OCc4cn(-c5ccc(F)cc5)nn4)cc3)nc2c1`, which IC50 is on record?
Answer: 8.37 µM

Question: Which IC50 does the source give for `CC(C)NC(=N)c1ccc2[nH]c(CCc3cn(-c4ccc(Cl)cc4)nn3)nc2c1` here?
Answer: 33.4 µM

Question: With `CC(C)NC(=N)c1ccc2[nH]c(-c3ccc(OCc4cn(-c5ccc(I)cc5)nn4)cc3)nc2c1` as the compound, how does the IC50 read?
Answer: 0.08 µM

Tested on: CFPAC-1
Test: Antiproliferative activity against human CFPAC-1 cells after 72 hrs by MTT assay
Assay type: functional, cell-based
Settings: CFPAC-1, 72 h
Summary of the method: as §1

Question: With `Clc1ccc(-n2cc(COc3ccc(-c4nc5ccc(Cl)cc5[nH]4)cc3)nn2)cc1` as the compound, how does the IC50 read?
Answer: 3.74 µM

Question: With `c1ccc(-n2cc(COc3ccc(-c4nc5cc(C6=NCCN6)ccc5[nH]4)cc3)nn2)cc1` as the compound, how does the IC50 read?
Answer: 26.2 µM

Question: Which IC50 does the source give for `Cl.Clc1ccc(Cn2cc(COc3ccc(-c4nc5cc(C6=NCCN6)ccc5[nH]4)cc3)nn2)cc1` here?
Answer: 6.82 µM

Question: Which IC50 does the source give for `N=C(N)c1ccc2[nH]c(-c3ccc(OCc4cn(-c5ccc(F)cc5)nn4)cc3)nc2c1` here?
Answer: > 100 µM

Question: With `CC(C)NC(=N)c1ccc2[nH]c(-c3ccc(OCc4cn(-c5ccc(F)cc5)nn4)cc3)nc2c1` as the compound, how does the IC50 read?
Answer: 0.71 µM

Question: With `CC(C)NC(=N)c1ccc2[nH]c(CCc3cn(-c4ccc(Cl)cc4)nn3)nc2c1` as the compound, how does the IC50 read?
Answer: 36.1 µM

Question: Which IC50 does the source give for `CC(C)NC(=N)c1ccc2[nH]c(-c3ccc(OCc4cn(-c5ccc(I)cc5)nn4)cc3)nc2c1` here?
Answer: 5.13 µM

Tested on: HeLa
Test: Antiproliferative activity against human HeLa cells after 72 hrs by MTT assay
Assay type: functional, cell-based
Settings: not given
Summary of the method: as §1

Question: With `Clc1ccc(-n2cc(COc3ccc(-c4nc5ccc(Cl)cc5[nH]4)cc3)nn2)cc1` as the compound, how does the IC50 read?
Answer: 3.54 µM

Question: For `c1ccc(-n2cc(COc3ccc(-c4nc5cc(C6=NCCN6)ccc5[nH]4)cc3)nn2)cc1`, which IC50 is on record?
Answer: 7.78 µM

Question: With `Cl.Clc1ccc(Cn2cc(COc3ccc(-c4nc5cc(C6=NCCN6)ccc5[nH]4)cc3)nn2)cc1` as the compound, how does the IC50 read?
Answer: 5.06 µM

Question: Which IC50 does the source give for `N=C(N)c1ccc2[nH]c(-c3ccc(OCc4cn(-c5ccc(F)cc5)nn4)cc3)nc2c1` here?
Answer: 7.39 µM

Question: With `CC(C)NC(=N)c1ccc2[nH]c(-c3ccc(OCc4cn(-c5ccc(F)cc5)nn4)cc3)nc2c1` as the compound, how does the IC50 read?
Answer: 0.59 µM

Question: For `CC(C)NC(=N)c1ccc2[nH]c(CCc3cn(-c4ccc(Cl)cc4)nn3)nc2c1`, which IC50 is on record?
Answer: 3.11 µM

Question: With `CC(C)NC(=N)c1ccc2[nH]c(-c3ccc(OCc4cn(-c5ccc(I)cc5)nn4)cc3)nc2c1` as the compound, how does the IC50 read?
Answer: 0.51 µM

Tested on: not listed separately
Test: Selectivity ratio of IC50 for human A549 cells to IC50 for human SW620 cells
Assay type: functional
Settings: not given

Question: With `Cl.Clc1ccc(Cn2cc(COc3ccc(-c4nc5cc(C6=NCCN6)ccc5[nH]4)cc3)nn2)cc1` as the compound, how does the “Ratio IC50” value read?
Answer: >100

Tested on: not listed separately
Test: Selectivity ratio of IC50 for human HeLa cells to IC50 for human SW620 cells
Assay type: functional
Settings: not given

Question: For `Cl.Clc1ccc(Cn2cc(COc3ccc(-c4nc5cc(C6=NCCN6)ccc5[nH]4)cc3)nn2)cc1`, which “Ratio IC50” value is on record?
Answer: >100

Tested on: WI-38
Test: Antiproliferative activity against human WI38 cells after 72 hrs by MTT assay
Assay type: cell-based
Settings: WI-38, 72 h
Summary of the method: as §1

Question: Which IC50 does the source give for `Clc1ccc(-n2cc(COc3ccc(-c4nc5ccc(Cl)cc5[nH]4)cc3)nn2)cc1` here?
Answer: 1520 nM

Question: Which IC50 does the source give for `c1ccc(-n2cc(COc3ccc(-c4nc5cc(C6=NCCN6)ccc5[nH]4)cc3)nn2)cc1` here?
Answer: 100 nM

Question: Which IC50 does the source give for `Cl.Clc1ccc(Cn2cc(COc3ccc(-c4nc5cc(C6=NCCN6)ccc5[nH]4)cc3)nn2)cc1` here?
Answer: 5770 nM

Question: With `N=C(N)c1ccc2[nH]c(-c3ccc(OCc4cn(-c5ccc(F)cc5)nn4)cc3)nc2c1` as the compound, how does the IC50 read?
Answer: 700 nM

Question: Which IC50 does the source give for `CC(C)NC(=N)c1ccc2[nH]c(-c3ccc(OCc4cn(-c5ccc(F)cc5)nn4)cc3)nc2c1` here?
Answer: 660 nM

Question: With `CC(C)NC(=N)c1ccc2[nH]c(CCc3cn(-c4ccc(Cl)cc4)nn3)nc2c1` as the compound, how does the IC50 read?
Answer: 3710 nM

Question: For `CC(C)NC(=N)c1ccc2[nH]c(-c3ccc(OCc4cn(-c5ccc(I)cc5)nn4)cc3)nc2c1`, which IC50 is on record?
Answer: 200 nM

Tested on: not listed separately
Test: Selectivity ratio of IC50 for human CFPAC-1 cells to IC50 for human SW620 cells
Assay type: functional
Settings: not given

Question: With `Cl.Clc1ccc(Cn2cc(COc3ccc(-c4nc5cc(C6=NCCN6)ccc5[nH]4)cc3)nn2)cc1` as the compound, how does the “Ratio IC50” value read?
Answer: >100

Tested on: SW-620
Test: Antiproliferative activity against human SW620 cells after 72 hrs by MTT assay
Assay type: functional, cell-based
Settings: SW-620, 72 h
Summary of the method: as §1

Question: With `Clc1ccc(-n2cc(COc3ccc(-c4nc5ccc(Cl)cc5[nH]4)cc3)nn2)cc1` as the compound, how does the IC50 read?
Answer: 4.28 µM

Question: Which IC50 does the source give for `c1ccc(-n2cc(COc3ccc(-c4nc5cc(C6=NCCN6)ccc5[nH]4)cc3)nn2)cc1` here?
Answer: 29.6 µM

Question: Which IC50 does the source give for `Cl.Clc1ccc(Cn2cc(COc3ccc(-c4nc5cc(C6=NCCN6)ccc5[nH]4)cc3)nn2)cc1` here?
Answer: 0.05 µM

Question: With `N=C(N)c1ccc2[nH]c(-c3ccc(OCc4cn(-c5ccc(F)cc5)nn4)cc3)nc2c1` as the compound, how does the IC50 read?
Answer: 37.9 µM

Question: With `CC(C)NC(=N)c1ccc2[nH]c(-c3ccc(OCc4cn(-c5ccc(F)cc5)nn4)cc3)nc2c1` as the compound, how does the IC50 read?
Answer: 37.9 µM

Question: Which IC50 does the source give for `CC(C)NC(=N)c1ccc2[nH]c(CCc3cn(-c4ccc(Cl)cc4)nn3)nc2c1` here?
Answer: 56.8 µM

Question: For `CC(C)NC(=N)c1ccc2[nH]c(-c3ccc(OCc4cn(-c5ccc(I)cc5)nn4)cc3)nc2c1`, which IC50 is on record?
Answer: 0.69 µM
